From the M2OR odorant receptor database

Legend:
Conditions in all cases: stereoisomer not certain
[1] = target: T1, UniProt Q8VGX3
T1 sequence (whole entry): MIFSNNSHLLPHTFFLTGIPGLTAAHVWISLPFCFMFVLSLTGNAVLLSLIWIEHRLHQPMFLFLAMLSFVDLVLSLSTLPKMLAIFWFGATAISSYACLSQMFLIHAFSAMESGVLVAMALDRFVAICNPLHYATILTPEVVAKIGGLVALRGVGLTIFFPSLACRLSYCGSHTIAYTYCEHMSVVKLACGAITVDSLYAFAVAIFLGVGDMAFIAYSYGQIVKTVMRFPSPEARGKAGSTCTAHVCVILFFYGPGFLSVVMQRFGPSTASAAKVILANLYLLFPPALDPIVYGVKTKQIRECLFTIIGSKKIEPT
How it was run: (§1)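 Transient luciferase assays in mammalian cell lines were common, though methods varied by source. The values come from published papers and their supplementary material, with extra details from the original authors when needed. Responsive refers to a measured signal the original authors judged statistically different from baseline, and non-responsive (inactive) to the remainder.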

[2] = target: T2, UniProt Q8VGX5
T2 sequence (whole entry): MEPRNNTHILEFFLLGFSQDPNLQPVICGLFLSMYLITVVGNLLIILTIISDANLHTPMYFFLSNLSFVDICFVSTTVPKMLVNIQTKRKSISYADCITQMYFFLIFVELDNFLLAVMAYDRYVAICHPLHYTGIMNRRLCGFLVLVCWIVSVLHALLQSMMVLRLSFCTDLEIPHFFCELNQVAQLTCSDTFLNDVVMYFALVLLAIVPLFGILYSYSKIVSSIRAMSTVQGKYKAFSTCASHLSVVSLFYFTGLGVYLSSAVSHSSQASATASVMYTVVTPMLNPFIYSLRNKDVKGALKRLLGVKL
How it was run: as §1

[3] = target: T3, UniProt Q8VGZ2
T3 sequence (whole entry): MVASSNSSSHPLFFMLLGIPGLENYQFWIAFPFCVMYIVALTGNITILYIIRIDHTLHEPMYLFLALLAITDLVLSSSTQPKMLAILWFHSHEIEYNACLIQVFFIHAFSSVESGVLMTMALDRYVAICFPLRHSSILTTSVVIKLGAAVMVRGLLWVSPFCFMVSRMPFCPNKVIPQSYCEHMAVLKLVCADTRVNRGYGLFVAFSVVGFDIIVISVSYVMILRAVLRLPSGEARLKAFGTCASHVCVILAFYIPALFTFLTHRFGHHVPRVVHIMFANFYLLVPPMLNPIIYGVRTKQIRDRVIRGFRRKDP
How it was run: as §1

[4] = target: T4, UniProt Q8VGZ7
T4 sequence (whole entry): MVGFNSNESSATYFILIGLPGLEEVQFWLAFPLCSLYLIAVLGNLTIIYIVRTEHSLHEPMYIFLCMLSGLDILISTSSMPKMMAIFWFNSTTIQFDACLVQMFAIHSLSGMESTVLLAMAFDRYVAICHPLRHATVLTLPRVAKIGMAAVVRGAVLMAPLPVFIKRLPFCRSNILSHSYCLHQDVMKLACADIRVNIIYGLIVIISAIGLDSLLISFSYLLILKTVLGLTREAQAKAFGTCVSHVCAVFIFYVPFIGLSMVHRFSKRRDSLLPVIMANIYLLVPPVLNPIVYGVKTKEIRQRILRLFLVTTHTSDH
How it was run: as §1

[5] = target: T5, UniProt Q8VH16
T5 sequence (whole entry): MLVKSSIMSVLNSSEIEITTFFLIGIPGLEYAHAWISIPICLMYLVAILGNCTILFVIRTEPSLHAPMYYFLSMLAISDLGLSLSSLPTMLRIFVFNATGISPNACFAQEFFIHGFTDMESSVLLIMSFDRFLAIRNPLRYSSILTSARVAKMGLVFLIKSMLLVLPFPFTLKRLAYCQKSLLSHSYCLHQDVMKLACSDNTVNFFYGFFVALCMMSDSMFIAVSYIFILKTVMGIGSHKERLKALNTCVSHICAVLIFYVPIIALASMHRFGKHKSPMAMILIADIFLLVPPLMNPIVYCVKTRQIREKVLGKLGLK
How it was run: as §1

[6] = target: T6, UniProt Q8VH20
T6 sequence (whole entry): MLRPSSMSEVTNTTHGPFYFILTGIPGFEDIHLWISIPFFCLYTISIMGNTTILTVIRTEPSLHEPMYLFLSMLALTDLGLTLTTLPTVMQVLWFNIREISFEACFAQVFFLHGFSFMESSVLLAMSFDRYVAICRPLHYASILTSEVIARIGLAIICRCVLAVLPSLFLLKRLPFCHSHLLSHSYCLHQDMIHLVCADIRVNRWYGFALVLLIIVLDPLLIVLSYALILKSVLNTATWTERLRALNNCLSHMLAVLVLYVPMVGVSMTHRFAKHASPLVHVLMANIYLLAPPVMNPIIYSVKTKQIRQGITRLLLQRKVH
How it was run: as §1

[7] = target: T7, UniProt Q8VH21
T7 sequence (whole entry): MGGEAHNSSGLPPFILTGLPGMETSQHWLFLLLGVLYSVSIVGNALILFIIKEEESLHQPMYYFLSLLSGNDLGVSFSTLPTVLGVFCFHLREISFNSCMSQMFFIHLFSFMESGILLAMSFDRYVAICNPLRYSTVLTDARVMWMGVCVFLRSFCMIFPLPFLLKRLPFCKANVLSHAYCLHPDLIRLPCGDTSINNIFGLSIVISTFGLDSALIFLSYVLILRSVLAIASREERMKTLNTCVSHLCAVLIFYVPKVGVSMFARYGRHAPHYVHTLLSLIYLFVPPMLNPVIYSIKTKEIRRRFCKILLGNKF
How it was run: as §1

[8] = target: T8, UniProt Q924H8
T8 sequence (whole entry): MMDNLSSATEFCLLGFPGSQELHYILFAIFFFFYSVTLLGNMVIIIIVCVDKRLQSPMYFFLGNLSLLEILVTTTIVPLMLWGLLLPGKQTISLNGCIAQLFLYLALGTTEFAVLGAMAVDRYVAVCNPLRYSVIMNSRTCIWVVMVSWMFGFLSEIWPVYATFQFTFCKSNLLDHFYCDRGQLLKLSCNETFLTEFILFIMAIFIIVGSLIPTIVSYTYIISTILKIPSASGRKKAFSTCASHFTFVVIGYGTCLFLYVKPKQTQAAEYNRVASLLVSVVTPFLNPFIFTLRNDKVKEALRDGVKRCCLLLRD
How it was run: as §1

[9] = target: T9, UniProt Q8VGX8
T9 sequence (whole entry): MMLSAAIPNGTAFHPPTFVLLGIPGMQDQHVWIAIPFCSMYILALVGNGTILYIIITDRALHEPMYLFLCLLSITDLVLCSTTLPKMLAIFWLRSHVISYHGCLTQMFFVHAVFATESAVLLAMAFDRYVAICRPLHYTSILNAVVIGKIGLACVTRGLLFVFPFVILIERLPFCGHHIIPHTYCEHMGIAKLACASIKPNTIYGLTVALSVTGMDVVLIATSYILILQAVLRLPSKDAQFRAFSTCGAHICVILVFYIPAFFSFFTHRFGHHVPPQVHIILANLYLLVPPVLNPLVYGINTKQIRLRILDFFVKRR
How it was run: as §1

[10] = target: T10, UniProt Q8VGY6
T10 sequence (whole entry): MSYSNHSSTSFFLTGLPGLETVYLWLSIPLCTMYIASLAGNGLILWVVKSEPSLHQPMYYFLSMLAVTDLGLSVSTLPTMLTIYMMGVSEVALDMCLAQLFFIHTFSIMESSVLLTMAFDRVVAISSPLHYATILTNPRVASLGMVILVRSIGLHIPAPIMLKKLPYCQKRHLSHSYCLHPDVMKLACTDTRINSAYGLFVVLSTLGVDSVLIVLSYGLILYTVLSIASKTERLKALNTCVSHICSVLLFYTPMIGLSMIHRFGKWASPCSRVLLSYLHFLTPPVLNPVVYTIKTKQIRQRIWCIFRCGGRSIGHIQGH
How it was run: as §1

[11] = target: T11, UniProt Q8VH10
T11 sequence (whole entry): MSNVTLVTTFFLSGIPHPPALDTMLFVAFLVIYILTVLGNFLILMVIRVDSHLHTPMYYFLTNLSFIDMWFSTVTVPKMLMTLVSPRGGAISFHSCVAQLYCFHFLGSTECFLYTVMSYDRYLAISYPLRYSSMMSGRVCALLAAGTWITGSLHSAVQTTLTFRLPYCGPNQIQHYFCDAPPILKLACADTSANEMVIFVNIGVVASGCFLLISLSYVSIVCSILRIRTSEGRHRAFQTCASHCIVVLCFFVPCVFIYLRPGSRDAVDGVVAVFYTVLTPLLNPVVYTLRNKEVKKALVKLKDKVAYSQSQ
How it was run: as §1

[12] = target: T12, UniProt Q9EPN9
T12 sequence (whole entry): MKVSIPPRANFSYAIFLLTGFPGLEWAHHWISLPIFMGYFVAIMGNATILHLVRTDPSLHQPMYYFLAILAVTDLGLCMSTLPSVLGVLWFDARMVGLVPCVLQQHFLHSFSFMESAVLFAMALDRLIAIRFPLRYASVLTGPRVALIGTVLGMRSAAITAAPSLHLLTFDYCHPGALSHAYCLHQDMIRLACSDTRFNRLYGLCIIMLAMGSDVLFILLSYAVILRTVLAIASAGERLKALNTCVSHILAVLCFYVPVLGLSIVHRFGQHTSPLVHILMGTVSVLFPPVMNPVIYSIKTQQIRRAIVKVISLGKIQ
How it was run: as §1

[13] = target: UniProt Q9R0K2
How it was run: as §1

[14] = target: T13, UniProt Q9WU86
T13 sequence (whole entry): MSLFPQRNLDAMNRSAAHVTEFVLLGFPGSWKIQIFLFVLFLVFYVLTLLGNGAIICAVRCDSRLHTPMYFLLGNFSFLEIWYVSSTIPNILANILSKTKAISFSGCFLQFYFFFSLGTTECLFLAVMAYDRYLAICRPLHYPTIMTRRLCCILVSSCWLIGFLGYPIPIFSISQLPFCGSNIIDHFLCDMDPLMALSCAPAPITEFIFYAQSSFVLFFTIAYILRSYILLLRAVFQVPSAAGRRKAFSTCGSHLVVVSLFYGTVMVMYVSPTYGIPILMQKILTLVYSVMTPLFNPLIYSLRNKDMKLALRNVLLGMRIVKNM
How it was run: as §1

[15] = target: UniProt Q99NH4
How it was run: as §1

[16] = target: T14, UniProt Q920P1
T14 sequence (whole entry): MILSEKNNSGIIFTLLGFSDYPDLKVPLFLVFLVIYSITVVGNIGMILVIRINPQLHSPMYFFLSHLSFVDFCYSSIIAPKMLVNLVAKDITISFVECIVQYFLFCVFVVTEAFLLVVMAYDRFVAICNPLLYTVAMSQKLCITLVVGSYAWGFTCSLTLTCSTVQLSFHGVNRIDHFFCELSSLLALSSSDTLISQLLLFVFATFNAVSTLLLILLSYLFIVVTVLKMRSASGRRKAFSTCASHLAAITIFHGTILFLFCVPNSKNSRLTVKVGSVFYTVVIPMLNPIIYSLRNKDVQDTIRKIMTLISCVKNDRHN
How it was run: as §1

[17] = target: T15, UniProt Q920P2
T15 sequence (whole entry): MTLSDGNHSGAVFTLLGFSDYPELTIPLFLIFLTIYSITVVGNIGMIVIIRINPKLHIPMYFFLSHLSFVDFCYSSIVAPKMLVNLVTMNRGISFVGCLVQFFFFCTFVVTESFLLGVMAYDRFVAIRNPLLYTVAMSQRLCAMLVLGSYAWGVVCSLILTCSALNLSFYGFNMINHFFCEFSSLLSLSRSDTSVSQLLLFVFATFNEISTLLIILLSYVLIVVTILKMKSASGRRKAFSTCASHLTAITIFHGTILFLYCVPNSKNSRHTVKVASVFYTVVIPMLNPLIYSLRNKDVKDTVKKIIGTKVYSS
How it was run: as §1

Measured: odorant receptor agonist call

Sequence of UniProt Q9R0K2 (Q9R0K2 as listed by the source): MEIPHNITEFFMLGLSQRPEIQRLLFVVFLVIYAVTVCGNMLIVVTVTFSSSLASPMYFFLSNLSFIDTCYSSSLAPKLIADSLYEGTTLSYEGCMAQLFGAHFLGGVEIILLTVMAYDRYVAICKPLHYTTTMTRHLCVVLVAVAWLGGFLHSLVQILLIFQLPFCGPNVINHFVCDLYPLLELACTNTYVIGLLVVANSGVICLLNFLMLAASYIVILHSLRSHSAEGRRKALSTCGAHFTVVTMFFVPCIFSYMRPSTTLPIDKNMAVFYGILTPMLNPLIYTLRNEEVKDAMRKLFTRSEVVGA
Sequence of UniProt Q99NH4 (Q99NH4 as listed by the source): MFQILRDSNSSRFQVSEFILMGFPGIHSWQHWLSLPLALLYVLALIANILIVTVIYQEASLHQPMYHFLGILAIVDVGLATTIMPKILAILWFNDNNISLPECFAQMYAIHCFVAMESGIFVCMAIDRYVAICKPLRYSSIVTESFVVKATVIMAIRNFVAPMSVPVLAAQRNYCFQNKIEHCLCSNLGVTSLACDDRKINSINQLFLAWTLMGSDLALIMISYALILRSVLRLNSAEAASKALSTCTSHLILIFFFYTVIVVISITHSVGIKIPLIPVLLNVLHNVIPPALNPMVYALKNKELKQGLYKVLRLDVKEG

CCCCCCC(Br)C(=O)O (stereo unspecified)
active: [6]
inactive: [1] | [2] | [3] | [4] | [5] | [7] | [8]

C=CCOC(=O)Cc1ccccc1
active: [2] | [11] | [12] | [13]
not listed: [15] | [16] | [17]
inactive: all other assays above

CCCCC(Br)C(=O)O (stereo unspecified)
active: [6] | [15]
inactive: [1] | [2] | [3] | [4] | [5] | [7] | [8]

C=CCc1ccccc1
active: [14]
not listed: [1] | [5] | [7] | [8] | [15]
inactive: all other assays above

O=Cc1ccc2c(c1)OCO2
inactive: [1] | [3] | [4] | [5] | [6] | [7] | [16] | [17] | [8]
active: [2]

CC(C=O)Cc1ccc2c(c1)OCO2 (stereo unspecified)
inactive: [1] | [3] | [4] | [5] | [6] | [7] | [8]
active: [2]

c1ccncc1
inactive: [16] | [17]

Cc1ccc(OC(=O)Cc2ccccc2)cc1
active: [6]
inactive: [1] | [2] | [3] | [4] | [5] | [7] | [8]

C=CCc1ccc2c(c1)OCO2
inactive: [16] | [17]

CSSC
inactive: [1] | [2] | [3] | [4] | [5] | [6] | [7] | [8]
